# Assay: Toxicity liver stage against HepG2, at 10uM
# Assay type: cell-based
# Set-up: test concentration 10 uM, cell line HepG2-A16-CD81EGFP
# Conditions: human, HepG2-A16-CD81EGFP cells; read-out: INHIBITION
# Outline: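 Uninfected HepG2-A16-CD81EGFP cells, 3 × 10^3 per well, 1536-well, plated on prespotted compound at 10 μM final, parasite-free screening media added to match infected plates; puromycin 10 μM positive, DMSO 0.5% negative; run in parallel with 48 h PbLuc assay at 37 °C, 5% CO2; viability by CellTiter-Glo luminescence, normalized to controls.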
row,SMILES,cytotoxicity at 10 µM
1,O=C(c1cc(Cl)c2c(c1)OCO2)N1CCN(c2ncccn2)CC1,-0.769%
2,CCN(Cc1ccccc1)C1CCN(c2cc(C)nn2C)C1=O (stereo not given),-3.03%
3,COC[C@]12COC[C@H]1CN(Cc1ccc3ccccc3n1)C2,11.9%
4,Cc1ccc(N2CC[C@H]3O[C@@H](C(=O)NCc4ccco4)CC[C@H]32)nn1,2.03%
5,O=C(NCc1cc(=O)n2c(n1)CN(CC1CCOC1)CCC2)C1CC1 (stereo not given),-11.2%
6,CC(O)CC(C)(C)CNS(=O)(=O)c1cccc(Cl)c1C#N (stereo not given),-6.03%
7,COCCC1COC2(CCN(C(=O)c3cccn3C)CC2)C1 (stereo not given),-80.7%
8,Cc1cncc(C(=O)N2CC[C@@]3(C[C@H](NS(C)(=O)=O)CCO3)C2)c1,-73.6%
9,Cc1cccc(-c2noc(C)c2C(=O)NC2CCCOC2)c1 (stereo not given),5.2%
10,CCc1c(C(=O)N2C[C@@H]3CC[C@H]2CN(c2cnccn2)C3)csc1C,13.3%
11,COc1cccc(C(=O)N2CCCC2c2ncc3c(n2)CCN(C)C3)c1 (stereo not given),-9.41%
12,Fc1ccc(CN2CCCC3(COCCN(Cc4c[nH]nn4)C3)C2)cc1 (stereo not given),4.9%
13,Cc1nn(C)c(C)c1NC(=O)CNc1cccc(CC(F)(F)F)c1,-4.83%
14,OCCn1cc(CN2CCN(CCOc3ccccc3F)CC2)cn1,-5.72%
15,CO[C@H]1CN(Cc2cc(F)ccc2F)CC[C@@]12CCCO2,-8.49%
16,Nc1nc(N)c2c(n1)OC1(COCCN(Cc3nccs3)C1)C2 (stereo not given),-0.56%
17,CCN(CC)C(=O)[C@@H]1C[C@@H](NC(=O)c2cccn2C2CC2)CN1C,-5.94%
18,Cc1cn(-c2ccccc2)nc1NS(=O)(=O)c1cc(C(=O)O)cs1,-18.9%
19,CCSc1ccc(NC(=O)NC(C)c2ccncc2)cn1 (stereo not given),-5.14%
20,COCC(=O)N1CCC2(CC1)CC(OC)c1ccc(F)cc12 (stereo not given),-134%
21,CO[C@H]1CN(Cc2ccccc2F)[C@@H]2CCCO[C@H]12,-0.0925%
22,COc1ccccc1OCc1cc(C(=O)N2CCN[C@H](C)C2)n[nH]1,-9.09%

row,SMILES,cytotoxicity at 10 µM
1,Fc1ccc(C2(CNC3=NCCCN3)CCC2)cc1,7.2%
2,CCOC1CCCN(C(=O)NCCc2ccn(-c3ccccc3)n2)C1 (stereo not given),3.13%
3,Cn1cc(CN2CCC(F)(F)C3(CCN(c4cccc(F)c4)C3)C2)cn1 (stereo not given),45.9%
4,CCCn1ncc(C(=O)NC2CCN(C3CCOCC3)CC2)c1C,5.66%
5,Cc1nc(C)c(CC(=O)Nc2nnc(C(C)C)s2)c(=O)[nH]1,-7.16%
6,COc1cc(N2CCC3(CCN(C(=O)c4cccnc4)CC3)C2)ncn1,-130%
7,CCc1nn(C)c(Cl)c1CN1CCC2(C1)CN(C)C(=O)O2 (stereo not given),1.95%
8,Cc1ccc(C(=O)Nc2ccc(N(C)C)cn2)n1C,-2.48%
9,Cc1csc(C2CCCCN2C(=O)CN(C)C2CC2)n1 (stereo not given),-1.9%
10,Cc1ccc(C(=O)NC2CCN(C)CC2)cc1N(C)S(C)(=O)=O,-0.853%
11,CN(Cc1ccncc1)C(=O)c1ccc(F)c(NS(C)(=O)=O)c1,-0.453%
12,O=C1CC[C@@H]2[C@@H](CCN2C(=O)c2ccsc2)N1CC1CC1,-10.9%
13,O=C(N[C@@H]1CCNC[C@H]1O)c1ccc(-c2ccc(F)cc2)cc1,-6.29%
14,CC(=O)c1cccc(NS(=O)(=O)c2cc(C)c(C(=O)O)s2)c1,0.178%
15,O=C1CCCN1CCCN1CCCC(Cn2cncn2)C1 (stereo not given),-1.82%
16,Cn1nc2c(cc1=O)CN(Cc1nc(N)c3ccccc3n1)CC2,-8.86%
17,Fc1ccccc1CN1CCCC(NC2CCOCC2)C1 (stereo not given),6.56%
18,Cc1ccc(C(F)(F)F)cc1NCC(=O)Nc1c(C)nn(C)c1C,-1.86%
19,CN(C)CCN1CCN(Cc2ccco2)Cc2cccnc21,1.73%
20,CCOCCn1c(=O)[nH]c2cc(C(=O)N(C)Cc3nc(C)cs3)ccc21,-10.6%
21,CCC(=O)NC1CCCN(C(=O)c2ccc(OCC3CC3)nc2)C1 (stereo not given),15.2%
22,CN1CCC2(CC1)CN(C(=O)c1onc3ccccc13)CCCN2C,8.31%

row,SMILES,cytotoxicity at 10 µM
1,Cc1ccc(O)c(CNc2cccc(CN3CCN(C)CC3)c2)n1,-2%
2,O=C(Cc1c[nH]c2ccccc12)N1CCN(C(=O)c2ccoc2)CC1,-2.15%
3,CCc1noc(-c2cccc(NC(=O)C(C)(C)C)c2)n1,-4.15%
4,CN(C)CCN(Cc1cccnc1)C(=O)c1ccn(-c2ccccc2)n1,2.41%
5,CC(C)c1nnc(CN2CCCC2Cn2cncn2)o1 (stereo not given),-11.1%
6,Cc1cnn(C2CCCN(C(=O)c3cn(-c4ccccc4)nc3C)C2)c1 (stereo not given),-5.46%
7,COCC(=O)N1CCC(=O)N(C2CCCC2)Cc2ccccc21,-5.2%
8,O=c1ccc2c(n1Cc1ccncc1)CCN(Cc1ccoc1)CC2,-149%
9,OC1CCN(Cc2c(C3CCCNC3)[nH]c3ncccc23)CC1 (stereo not given),-0.542%
10,COC(=O)c1ccc(S(=O)(=O)N(C)CC(N)=O)c(Cl)c1,-1.65%
11,CCC(CNC(=O)CNC(C)=O)Oc1cccc(F)c1 (stereo not given),-43.6%
12,Cn1cnc2c1CCN(Cc1ccc(Cl)c3cccnc13)C2,10.6%
13,CC(C)n1[nH]c(=O)c2c1NC(=O)CSC2C1CCCCC1 (stereo not given),-4.56%
14,Cc1noc(C)c1CN1CCO[C@H]2CN(Cc3ccc(F)cc3)C[C@H]21,1.96%
15,Cc1ccccc1C(CC(=O)NCc1n[nH]c(N)n1)c1ccccc1 (stereo not given),8.8%
16,Cc1nc(C)n(CC2CCCN(c3ncnc4ccccc34)C2)n1 (stereo not given),17.4%
17,CC(C)CN1CC2(CCN(C(=O)C3CNC(=O)N3)CC2)CC1=O (stereo not given),2.18%
18,N#CC1COCCN1S(=O)(=O)c1ccc2ccccc2c1 (stereo not given),6.45%
19,Cn1ncc(NC(=O)Cn2cc(-c3ccc(F)cn3)cn2)n1,7.16%
20,Cc1ccc(OCC(=O)Nc2ncccc2OC(F)F)cc1,6.42%
21,CCc1n[nH]c(C2CN(Cc3nccn3CC)CCO2)n1 (stereo not given),-1.85%
22,O=C(NCCCOCC1CC1)Nc1cccnc1N1CCOCC1,5.55%

row,SMILES,cytotoxicity at 10 µM
1,CCn1nc2c(cc1=O)CN(Cc1nc(N)c3ccccc3n1)CC2,-5.59%
2,O=C1CCSCC(C(=O)N2CCCCC2)N1 (stereo not given),-3.55%
3,CC(C)c1nc(CN(C)C2CCN(Cc3nc(C4CC4)no3)C2)no1 (stereo not given),-9.37%
4,Cc1ccc(CN2CCOCC2)cc1NC(=O)c1ccsc1,3.22%
5,Cc1noc(C)c1CN1C[C@@H](OCc2ccccn2)[C@H]2OCCC[C@H]21,-3.14%
6,OCC1CCCN1c1cc(NCCc2c[nH]c3ccccc23)ncn1 (stereo not given),-7.06%
7,Cc1ccc(C2CSCCN2C(=O)c2ccncc2)cc1 (stereo not given),2.96%
8,O=C(C1CCCC1)N1CC2(CCN(C3COC3)CC2)Cc2ccccc21,7.91%
9,O=C(NCCN1CCOCC1)NCc1ncc(-c2ccccc2)o1,1.26%
10,Cc1ccc(NC2CCN(C(=O)c3ccc(Cl)cc3F)CC2)nn1,-17.7%
11,CCOCC1CN(S(=O)(=O)N(C)C)Cc2cnn(CC3CC3)c21 (stereo not given),12%
12,CC(=O)N1CC[C@H]2OCC[C@@H](C(=O)N3CCCCO3)[C@@H]2C1,-5.1%
13,CN1CCN(c2cc(CNCc3cccc4c3OCO4)ccn2)CC1,-5.31%
14,CN(Cc1ncnn1C)C1CCN(c2sccc2C#N)C1=O (stereo not given),10.2%
15,O=C1CCC[C@]2(CN(S(=O)(=O)N3CCCCC3)C[C@H]2c2cccnc2)N1,-0.217%
16,CN(C)c1ccc2c(c1)CN(C(=O)c1ccco1)C2c1cnco1 (stereo not given),31.9%
17,CN1CCN(Cc2ccccc2Oc2nccc3occc23)CC1,5.83%
18,Cc1nnc(CN(C)CC2CCCCC2)o1,15.6%
19,Cc1cc(C(=O)N2CCCC2c2nc(O)cc(C(C)C)n2)on1 (stereo not given),-3.42%
20,Cc1ccc(C(=O)N2CCSCC2)cc1NC(=O)NCCO,-9.64%
21,Cn1cc(C2CCCN2C(=O)COCCc2ccccc2)cn1 (stereo not given),-2.87%
22,CSCCC(=O)N1CCN(CC(C)O)CC1 (stereo not given),-5.64%

row,SMILES,cytotoxicity at 10 µM
1,CSc1c[nH]nc1NS(=O)(=O)c1ccc(C)c(C)c1,1.79%
2,CCn1ccnc1CNCC1CCN(CC(O)c2ccccc2)CC1 (stereo not given),-12.8%
3,CC(C)CN1C[C@H]2CCN(c3ncccn3)CC[C@H]2S1(=O)=O,-11.2%
4,Cc1ccc(C(=O)NCCS(=O)(=O)N2CCSCC2)n1C,-0.506%
5,O=c1nc(SCc2cccnc2)c2c(n1CCO)CCCC2,8.97%
6,CC(=O)NCC(=O)N1CCN(Cc2cccnc2)c2ncccc2C1,-114%
7,CCN(Cc1ccoc1)C(=O)NC1CCN(CC2CC2)C1 (stereo not given),-0.525%
8,NC(=O)c1cc2c(nc1Oc1ccc(CN3CCCC3)cc1F)CCC2,-3.62%
9,Cn1ncc(Cl)c1C(=O)N1CCc2nc3sccc3c(=O)n2CC1,-26.7%
10,COc1ccc(C)nc1NC(=O)Cc1c(C)nn(C)c1C,-0.302%
11,O=C(C1CCC1)N1C[C@H]2CNC[C@H]2C1,-4.1%
12,Cc1ccc(CN2CC[C@H]3NC(=O)CC[C@@H]32)o1,-5.28%
13,CNc1nc(C(=O)N2CCCC(CO)(CCCOC)C2)cs1 (stereo not given),7.43%
14,NS(=O)(=O)CC1CCCN(C(=O)CCCC2CCCC2)C1 (stereo not given),15.8%
15,CC(=O)Nc1ccc(CNCc2ccc(CS(C)(=O)=O)cc2)cc1,4.67%
16,CCCn1nccc1NC(=O)CN1CCCC1c1cccn1C (stereo not given),-5.76%
17,CCNC(=O)CC1CC2(CCN(C(C)=O)CC2)c2cc(F)ccc21 (stereo not given),6.83%
18,O=C1OCCN1CCNc1ncc2c(n1)CCN2c1ccccc1,-4.95%
19,Cc1noc(-c2ccc(N3CCN(Cc4ncccc4C)CC3)nc2)n1,-3.35%
20,CCNc1cc2c(nn1)CCN(C(=O)c1ccc(C(N)=O)cc1)C2,-15.6%
21,Fc1cccc(N2CCc3ncnc(N4CCOCC4)c3CC2)c1,9.49%
22,Cc1ccnc(NC(=O)c2ccc(Cl)o2)c1,4.14%
